# Laboratory results: PubChem BioAssay
# Calls of active or inactive are those of the source.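 How the source made its calls, unless noted: active means Her2 level under about 52% in both replicate screens, with viability over 70% of control (limit read from the data); inconclusive means Her2 under the limit in one screen only, or viability under 70%; inactive means Her2 level above the set limit.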
# Key:
# [1] = Her2 expression decrease, cell viability multiplex – SKBR3 breast tumor cells, AlphaScreen, ATP viability, primary screen (AID 461); details: SKBR3 Her2 protein level, 18-24 h, measured here: SKBR3 viability, ATP luminescence, at 10 µM;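 on Her2 level: lower value means less Her2 protein in the cells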;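 on viability: percent of carrier control wells set as 100% viability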
# [2] = target: Receptor tyrosine-protein kinase erbB-2 (Homo sapiens) (UniProt P04626); experiment: as above; details: 18-24 h, at 10 µM, stronger effect = lower value
# [3] = reduced viability of SK-BR-3 breast cancer cells – cell-based, 24 h, human, pilot screen (AID 572;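 active means viability at or below 10% of carrier control in both of two separate runs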;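 further: compound exposure lasted between 18 and 24 h rather than exactly 24 h; 100% = carrier-treated control wells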); details: SK-BR-3 viability, CellTiter-Glo luminescence, at 10 µM, stronger effect = lower value
# [4] = HUVEC growth inhibition – cell-based, human, primary screen (AID 575;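 active means viability at or below 30% in both replicate assays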;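 further: 100% = median of untreated cell wells with 0.1% DMSO on each plate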); details: HUVEC proliferation, CellTiter-Glo luminescence, 72 h; at 10 µM; stronger effect = lower value
# In short: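 Timing: 72 h treatment at 37 °C; material: HUVEC primary cells; technique: CellTiter-Glo luminescence measuring cellular ATP; controls: vehicle and MePR control wells; measure: percent of median DMSO-control luminescence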
# [5] = H69AR cell proliferation blockers – human, duplicate replicates, primary screen (AID 580;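 active means viability at or under a set limit in both replicates, limit being median viability minus 3 SD, cut at about 48% in these data, passing the limit was not always enough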;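 further: 100% = mean luminescence of untreated wells and 0% = no signal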); details: H69AR lung tumor cells viability, ATP luminescence, 72 h; at 10 µM; stronger effect = lower value
# [6] = MRP1 drug-resistance reversers in H69AR cells – cell-based, doxorubicin co-treatment, pilot screen (AID 601;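 active means viability loss from added drug above about 55%, and viability with drug at most 40%, in both replicates, limit read from the data, passing the limit was not always enough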); details: CellTiter-Glo, 72 h, at 10 µM; for differential viability (reversal): stronger effect = higher value
# [7] = yeast transport mutant growth inhibition pilot in 384-well plates, post-Golgi transport modulator project (AID 636; in the data active means inhibition above about 31%); details: absorbance 615 nm, about 18 h, stronger effect = higher value
# [8] = growth suppression of yeast trafficking mutant, preliminary HTS, modulators of trafficking downstream of Golgi apparatus project, 1536-format plate, OD 615 nm (AID 637; in the data active means inhibition above about 30%); details: yeast transport mutant growth, absorbance 615 nm, 18 h; stronger effect = higher value
# [9] = H69AR cells + 2 uM doxorubicin, measured here: viability with 2 uM doxorubicin, stronger effect = lower value
# [10] = H69AR cells, compound alone cytotoxicity
# Sequence of Receptor tyrosine-protein kinase erbB-2 (Homo sapiens) (P04626 whole entry, looked up): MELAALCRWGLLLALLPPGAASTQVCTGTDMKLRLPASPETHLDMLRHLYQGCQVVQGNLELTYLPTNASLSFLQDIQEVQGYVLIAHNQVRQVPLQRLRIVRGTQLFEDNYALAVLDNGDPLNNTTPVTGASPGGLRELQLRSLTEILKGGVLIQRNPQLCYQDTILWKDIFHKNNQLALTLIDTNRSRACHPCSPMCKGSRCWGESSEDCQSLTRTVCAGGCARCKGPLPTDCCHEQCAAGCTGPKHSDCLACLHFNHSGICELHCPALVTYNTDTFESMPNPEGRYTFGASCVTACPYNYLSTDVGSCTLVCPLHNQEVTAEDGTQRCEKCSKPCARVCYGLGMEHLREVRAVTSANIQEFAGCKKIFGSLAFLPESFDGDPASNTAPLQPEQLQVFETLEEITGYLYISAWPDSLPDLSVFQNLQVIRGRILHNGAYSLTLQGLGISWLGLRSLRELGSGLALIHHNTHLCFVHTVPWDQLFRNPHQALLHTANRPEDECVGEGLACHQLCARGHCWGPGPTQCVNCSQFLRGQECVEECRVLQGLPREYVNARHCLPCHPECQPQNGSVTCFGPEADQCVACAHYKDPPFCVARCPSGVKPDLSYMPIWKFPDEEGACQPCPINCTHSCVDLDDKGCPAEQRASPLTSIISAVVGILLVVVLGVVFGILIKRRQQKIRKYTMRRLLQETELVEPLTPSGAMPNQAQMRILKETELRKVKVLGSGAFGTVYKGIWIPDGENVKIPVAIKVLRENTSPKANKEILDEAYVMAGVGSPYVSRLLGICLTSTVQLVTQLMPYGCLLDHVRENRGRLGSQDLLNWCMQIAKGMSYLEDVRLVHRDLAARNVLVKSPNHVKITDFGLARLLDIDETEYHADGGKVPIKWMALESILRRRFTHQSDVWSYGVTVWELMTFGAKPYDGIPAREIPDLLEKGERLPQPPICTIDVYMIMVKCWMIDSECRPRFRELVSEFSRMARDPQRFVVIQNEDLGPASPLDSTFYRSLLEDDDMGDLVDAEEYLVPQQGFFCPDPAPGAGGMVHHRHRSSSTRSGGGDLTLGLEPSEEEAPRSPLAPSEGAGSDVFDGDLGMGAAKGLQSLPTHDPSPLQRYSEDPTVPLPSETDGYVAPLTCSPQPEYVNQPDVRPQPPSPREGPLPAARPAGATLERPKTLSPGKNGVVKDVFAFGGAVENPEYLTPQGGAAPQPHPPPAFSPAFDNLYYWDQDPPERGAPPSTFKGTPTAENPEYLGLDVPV
SMILES,viability [1] [%],Her2 level [2],viability [3],viability [4],viability [5],differential viability (reversal) ([6]; H69AR cells + 2 uM doxorubicin),"viability [6, 9] [%]","viability [6, 10] [%]",inhibition [7],inhibition [8]
CCCCc1noc2c1/C(=N\O)CC(c1ccccc1)C2 (stereo not given),86,82.5% (inactive),86% (inactive),108% (inactive),90.5% (inactive),-0.815% (inactive),91.3,90.5,3.11% (inactive),-3.77% (inactive)
Cc1ccc(CCNC(=O)Cn2cccc2)cc1,112,98% (inactive),112% (inactive),110% (inactive),99.5% (inactive),5.51% (inactive),94,99.5,-4.73% (inactive),0.67% (inactive)
O=C(C1CCC1)N1CCc2cc(S(=O)(=O)Nc3ccc4c(c3)OCO4)ccc21,85.5,76% (inactive),85.5% (inactive),70.1% (inactive),91.6% (inactive),17.8% (inactive),73.8,91.6,-6.27% (inactive),-5.08% (inactive)
CCCCC(=O)NCCc1ccc(S(N)(=O)=O)cc1,104,104% (inactive),104% (inactive),95.4% (inactive),97.1% (inactive),9.4% (inactive),87.7,97.1,-2.16% (inactive),2.62% (inactive)
CC(C)(C)c1ccccc1NC(=O)c1cccnc1,91.5,93.5% (inactive),91.5% (inactive),88.7% (inactive),96.6% (inactive),7.78% (inactive),88.8,96.6,-4.67% (inactive),0.32% (inactive)
Cn1c2c(c(=O)n(C)c1=O)CN(CCCN1CCOCC1)CN2,100,86.5% (inactive),100% (inactive),106% (inactive),108% (inactive),7.39% (inactive),101,108,-5.26% (inactive),-5.27% (inactive)
CC1(C)NC(=O)N(CNc2cc(Cl)ccc2Cl)C1=O,104,87.5% (inactive),104% (inactive),85.7% (inactive),96.4% (inactive),0.94% (inactive),95.5,96.4,-3.55% (inactive),-1.82% (inactive)
Cc1nc(CCNC(=O)c2ccccc2)cs1,92.5,95% (inactive),92.5% (inactive),106% (inactive),98.5% (inactive),7.85% (inactive),90.6,98.5,0.27% (inactive),4.03% (inactive)
CCn1c(=O)n(CC(=O)Nc2cc(OC)ccc2OC)c(=O)c2ccccc21,110,77% (inactive),110% (inactive),86% (inactive),87.4% (inactive),17.7% (inactive),69.7,87.4,-0.66% (inactive),-0.32% (inactive)
CCC(=O)Nc1c(C#N)c2nc3ccccc3nc2n1-c1ccccc1C,95,82.5% (inactive),95% (inactive),99.2% (inactive),87.5% (inactive),-3.52% (inactive),91,87.5,-5.2% (inactive),8.85% (inactive)
Cc1ccccc1OCCN1C(=O)NC2(CCc3ccccc32)C1=O (stereo not given),94.5,83.5% (inactive),94.5% (inactive),92.9% (inactive),82.7% (inactive),0.01% (inactive),82.7,82.7,-6.62% (inactive),0% (inactive)
O=c1c2c(nc3nc(COc4ccccc4)[nH]n13)CCC2,103,103% (inactive),103% (inactive),99.5% (inactive),101% (inactive),10.9% (inactive),90.2,101,-4.8% (inactive),3.23% (inactive)
COc1ccc(CN(C(=O)CNC(=O)c2ccco2)C(C(=O)NC2CCCC2)c2ccco2)cc1 (stereo not given),91,106% (inactive),91% (inactive),103% (inactive),95.4% (inactive),7.6% (inactive),87.8,95.4,-0.39% (inactive),-5.48% (inactive)
CCOC(=O)Cc1csc(NC(=O)CN(C)S(=O)(=O)c2ccc3c(c2)CCC(=O)N3)n1,108,109% (inactive),108% (inactive),97.5% (inactive),100% (inactive),6.38% (inactive),93.7,100,-4% (inactive),0.82% (inactive)
O=C(OCn1nnc2ccccc2c1=O)C1CCN(S(=O)(=O)c2cccs2)CC1,97,133% (inactive),97% (inactive),97.7% (inactive),105% (inactive),1.22% (inactive),104,105,1.54% (inactive),-4.67% (inactive)
CC(=O)N1CCN(c2ccc(S(=O)(=O)N3CCCCC3)cn2)CC1,97,89.5% (inactive),97% (inactive),101% (inactive),88.6% (inactive),3.99% (inactive),84.6,88.6,-0.39% (inactive),-0.16% (inactive)
